Data from ChEMBL document CHEMBL2440012, “Design, synthesis and anticonvulsant properties of new N-Mannich bases derived from 3-phenylpyrrolidine-2,5-diones” (Bioorg Med Chem, 2013).
Active and inactive are the calls of the source. No cut-off for these calls is given here.

Legend:
[1] = system: Mus musculus; test: Anticonvulsant activity in albino CF1 mouse assessed as protection against subcutaneous pentylenetetrazole-induced convulsion at 300 mg/kg, ip measured after 0.5 hrs; type: functional, organism-based; design: dose 300 mg/kg
Outline: (§1)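 Male CF-1 mice given ip suspension in 0.5% methylcellulose/water at 30, 100 and 300 mg/kg; MES, scPTZ (pentylenetetrazole 85 mg/kg sc, CD97 dose for clonic seizures ≥5 s) and rotarod (inability to hold balance 1 min in each of three trials) assessed at 0.5 and 4 h; value is minimum dose active in half or more animals.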

[2] = system: Mus musculus; test: Anticonvulsant activity in albino CF1 mouse assessed as protection against subcutaneous pentylenetetrazole-induced convulsion at 300 mg/kg, ip measured after 4 hrs; type: functional, organism-based; design: dose 300 mg/kg; outline: as §1
[3] = system: Mus musculus; test: Anticonvulsant activity in ip dosed albino CF1 mouse assessed as protection against maximal electroshock-induced seizures in half or more animals measured after 4 hrs; type: functional; conditions: read-out: MED; outline: as §1
[4] = system: Mus musculus; test: Anticonvulsant activity in albino CF1 mouse assessed as protection against maximal electroshock-induced seizures at 300 mg/kg, ip measured after 0.5 hr; type: functional, organism-based; design: dose 300 mg/kg; outline: as §1
[5] = system: Mus musculus; test: Neurotoxicity in ip dosed albino CF1 mouse assessed as minimum motor impairment in half or more animals measured after 0.5 hrs by rotorod test; type: toxicity, organism-based; conditions: in vivo; outline: as §1
[6] = system: Mus musculus; test: Neurotoxicity in ip dosed albino CF1 mouse assessed as minimum motor impairment in half or more animals measured after 4 hrs by rotorod test; type: toxicity, organism-based; conditions: in vivo; outline: as §1
[7] = system: Mus musculus; test: Neurotoxicity in albino CF1 mouse assessed as minimum motor impairment at 300 mg/kg, ip measured after 0.5 hr by rotorod test; type: toxicity, organism-based; design: dose 300 mg/kg, route intraperitoneal; conditions: in vivo; outline: as §1
[8] = system: Mus musculus; test: Neurotoxicity in albino CF1 mouse assessed as minimum motor impairment at 300 mg/kg, ip measured after 4 hrs by rotorod test; type: toxicity, organism-based; design: dose 300 mg/kg, route intraperitoneal; conditions: in vivo; outline: as §1
[9] = system: Mus musculus; test: Anticonvulsant activity in albino CF1 mouse assessed as protection against maximal electroshock-induced seizures at 300 mg/kg, ip measured after 4 hrs; type: functional, organism-based; design: dose 300 mg/kg; outline: as §1
[10] = system: Rattus norvegicus; test: Anticonvulsant activity in albino Sprague-Dawley rat assessed as protection against maximal electroshock-induced seizures at 30 mg/kg, po measured after 0.5 hr; type: functional
Outline: (§2)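 Male Sprague-Dawley rats, four per group, dosed p.o. at 30 mg/kg in 0.5% methylcellulose/water suspension; MES test at 0.25, 0.5, 1, 2 and 4 h, motor impairment examined in parallel; number of rats out of four protected.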

[11] = system: Rattus norvegicus; test: Anticonvulsant activity in albino Sprague-Dawley rat assessed as protection against maximal electroshock-induced seizures at 30 mg/kg, po measured after 1 hr; type: functional; outline: as §2
[12] = system: Rattus norvegicus; test: Anticonvulsant activity in albino Sprague-Dawley rat assessed as protection against maximal electroshock-induced seizures at 30 mg/kg, po measured after 2 hrs; type: functional; outline: as §2
[13] = system: Rattus norvegicus; test: Anticonvulsant activity in albino Sprague-Dawley rat assessed as protection against maximal electroshock-induced seizures at 30 mg/kg, po measured after 4 hrs; type: functional; outline: as §2
[14] = system: Rattus norvegicus; test: Anticonvulsant activity in albino Sprague-Dawley rat assessed as protection against maximal electroshock-induced seizures at 30 mg/kg, po measured after 0.25 hr; type: functional; outline: as §2
[15] = system: Mus musculus; test: Anticonvulsant activity in ip dosed albino CF1 mouse assessed as protection against maximal electroshock-induced seizures in half or more animals measured after 0.5 hr; type: functional; conditions: read-out: MED; outline: as §1
[16] = system: Mus musculus; test: Anticonvulsant activity in albino CF1 mouse assessed as assessed as protection against 6 Hz psychomotor seizure at 100 mg/kg, ip after 1 hr by minimal clonic seizure test; type: functional; conditions: route intraperitoneal
Outline: (§3)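 Male CF-1 mice, groups of four, dosed ip in 0.5% methylcellulose/water suspension, then challenged by 6-Hz corneal stimulation at 32 mA (0.2 ms pulses, 3 s, constant current) at 0.25, 0.5, 1, 2 or 4 h; count of mice out of four protected from stunned posture/clonic seizure.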

[17] = system: Mus musculus; test: Anticonvulsant activity in albino CF1 mouse assessed as assessed as protection against 6 Hz psychomotor seizure at 100 mg/kg, ip after 2 hrs by minimal clonic seizure test; type: functional; conditions: route intraperitoneal; outline: as §3
[18] = system: Mus musculus; test: Anticonvulsant activity in albino CF1 mouse assessed as assessed as protection against 6 Hz psychomotor seizure at 100 mg/kg, ip after 4 hrs by minimal clonic seizure test; type: functional; conditions: route intraperitoneal; outline: as §3
[19] = system: Mus musculus; test: Anticonvulsant activity in albino CF1 mouse assessed as assessed as protection against 6 Hz psychomotor seizure at 100 mg/kg, ip after 0.25 hr by minimal clonic seizure test; type: functional; conditions: route intraperitoneal; outline: as §3
[20] = system: Mus musculus; test: Anticonvulsant activity in albino CF1 mouse assessed as assessed as protection against 6 Hz psychomotor seizure at 100 mg/kg, ip after 0.5 hr by minimal clonic seizure test; type: functional; conditions: route intraperitoneal; outline: as §3

SMILES | Activity [1] | Activity [2] | minimal effective dose [3] [mg/kg] | Activity [4] | MED [5] [mg/kg] | Activity [7] | Activity [8] | Activity [9] | further results
O=C1CC(c2ccccc2Cl)C(=O)N1CN1CCN(c2cccc(Cl)c2)CC1 (racemic) | inactive | inactive | 100 | inactive | 100 |  |  |  | MED [6]: 300 mg/kg
O=C1CC(c2ccccc2Cl)C(=O)N1CN1CCN(c2ccccc2Cl)CC1 (racemic) | inactive | inactive |  | inactive |  | Non-toxic | Non-toxic | inactive | 
O=C1CC(c2ccccc2Cl)C(=O)N1CN1CCN(c2ccc(Cl)cc2)CC1 (racemic) | inactive | inactive | 300 | inactive |  | Non-toxic | Non-toxic |  | 
COc1ccccc1N1CCN(CN2C(=O)CC(c3cccc(Cl)c3)C2=O)CC1 (racemic) | inactive | inactive |  | inactive | 300 |  |  | inactive | MED [6]: 300 mg/kg
O=C1CC(c2cccc(Cl)c2)C(=O)N1CN1CCOCC1 (racemic) | inactive | inactive | 100 |  | 300 |  | Non-toxic |  | Activity [10]: 50%; Activity [11]: 50%; Activity [12]: 50%; Activity [13]: 50%; Activity [14]: inactive; minimal effective dose [15]: 100 mg/kg
O=C1CC(c2cccc(Cl)c2)C(=O)N1CN1CCN(c2ccccc2Cl)CC1 (racemic) | inactive | inactive |  | inactive |  | Non-toxic | Non-toxic | inactive | 
O=C1CC(c2ccc(Cl)cc2)C(=O)N1CN1CCN(c2ncccn2)CC1 (racemic) | inactive | inactive |  | inactive | 300 |  | Non-toxic | inactive | 
O=C1CC(c2ccccc2Cl)C(=O)N1CN1CCN(C2CCCCC2)CC1 (racemic) | inactive | inactive | 100 | inactive |  | Non-toxic | Non-toxic |  | 
O=C1CC(c2ccc(Cl)cc2)C(=O)N1CN1CCN(c2cccc(C(F)(F)F)c2)CC1 (racemic) | inactive | inactive | 100 | inactive | 300 |  | Non-toxic |  | 
O=C1CC(c2cccc(Cl)c2)C(=O)N1CN1CCN(c2cccc(C(F)(F)F)c2)CC1 (racemic) | inactive | inactive | 100 |  | 300 |  |  |  | minimal effective dose [15]: 100 mg/kg; MED [6]: 300 mg/kg
O=C1CC(c2cccc(Cl)c2)C(=O)N1CN1CCN(c2ccccc2F)CC1 (racemic) | inactive | inactive | 100 | inactive | 300 |  | Non-toxic |  | 
O=C1CC(c2cccc(Cl)c2)C(=O)N1CN1CCN(C2CCCCC2)CC1 (racemic) | inactive | inactive | 300 |  |  | Non-toxic | Non-toxic |  | minimal effective dose [15]: 300 mg/kg
O=C1CC(c2ccc(Cl)cc2)C(=O)N1CN1CCC(Cc2ccccc2)CC1 (racemic) | inactive | inactive | 100 | inactive |  | Non-toxic | Non-toxic |  | Activity [16]: 0%; Activity [17]: 75%; Activity [18]: 25%; Activity [19]: 0%; Activity [20]: 0%
O=C1CC(c2cccc(Cl)c2)C(=O)N1CN1CCC(Cc2ccccc2)CC1 (racemic) | inactive | inactive | 100 |  |  | Non-toxic | Non-toxic |  | Activity [10]: inactive; Activity [11]: 25%; Activity [12]: 50%; Activity [13]: inactive; Activity [14]: 50%; minimal effective dose [15]: 300 mg/kg
O=C1CC(c2ccc(Cl)cc2)C(=O)N1CN1CCN(C2CCCCC2)CC1 (racemic) | inactive | inactive | 100 | inactive |  | Non-toxic | Non-toxic |  | 
O=C1CC(c2ccc(Cl)cc2)C(=O)N1CN1CCN(c2ccc(Cl)cc2)CC1 (racemic) | inactive | inactive |  | inactive |  | Non-toxic | Non-toxic | inactive | 
O=C1CC(c2ccc(Cl)cc2)C(=O)N1CN1CCOCC1 (racemic) | inactive | inactive | 300 |  |  | Non-toxic | Non-toxic |  | minimal effective dose [15]: 100 mg/kg
O=C1CC(c2ccc(Cl)cc2)C(=O)N1CN1CCN(c2ccccc2Cl)CC1 (racemic) | inactive | inactive |  | inactive | 300 |  |  | inactive | MED [6]: 300 mg/kg
O=C1CC(c2ccccc2)C(=O)N1CN1CCN(C2CCCCC2)CC1 (racemic) | inactive | inactive |  | inactive |  | Non-toxic | Non-toxic | inactive | 
O=C1CC(c2cccc(Cl)c2)C(=O)N1CN1CCN(c2ncccn2)CC1 (racemic) | inactive | inactive | 100 | inactive |  | Non-toxic | Non-toxic |  | Activity [10]: inactive; Activity [11]: inactive; Activity [12]: inactive; Activity [13]: inactive; Activity [14]: inactive
O=C1CC(c2cccc(Cl)c2)C(=O)N1CN1CCN(c2cccc(Cl)c2)CC1 (racemic) | inactive | inactive |  | inactive |  | Non-toxic | Non-toxic | inactive | 
O=C1CC(c2ccccc2Cl)C(=O)N1CN1CCN(c2cccc(C(F)(F)F)c2)CC1 (racemic) | inactive | inactive | 100 | inactive |  | Non-toxic | Non-toxic |  | 
O=C1CC(c2cccc(Cl)c2)C(=O)N1CN1CCN(c2ccc(Cl)cc2)CC1 (racemic) | inactive | inactive | 100 |  |  | Non-toxic | Non-toxic |  | minimal effective dose [15]: 300 mg/kg
O=C1CC(c2ccc(Cl)cc2)C(=O)N1CN1CCN(c2cccc(Cl)c2)CC1 (racemic) | inactive | inactive | 100 | inactive | 300 |  |  |  | MED [6]: 300 mg/kg
Cc1cccc(N2CCN(CN3C(=O)CC(c4cccc(Cl)c4)C3=O)CC2)c1 (racemic) | inactive | inactive | 30 | inactive | 100 |  | Non-toxic |  | 
